Data published in ChEMBL document CHEMBL1155356, “Design, synthesis, and structure-activity relationship of novel orally efficacious pyrazole/sulfonamide based dihydroquinoline gamma-secretase inhibitors” (Bioorg Med Chem Lett, 2009).
≈ marks a conversion by molar mass, not a printed value.

Assays:
[1] = (§1) Oxidative metabolic stability in human liver microsomes at 1 uM after 30 mins in presence of 1 mM NADPH; type: ADME, Microsome; settings: liver microsomes, read-out: Stability
Outline: (§2)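 Oxidative stability: compound at 1 µM incubated 30 min at 37 °C in phosphate buffer with liver microsomes (0.5 mg/ml protein) plus 1 mM NADPH. Percent parent remaining reported. Human or mouse microsomes per line.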

Gamma-secretase = test: Inhibition of Gamma-secretase in human IMR-32 cells after 2 hrs by ELISA assay; type: cell-based
Outline: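 γ-Secretase came from IMR-32 cell membranes, and compound was first diluted in DMSO. Reaction at 37 °C was started with MBPC-125 Swedish substrate, run for 2 h, then stopped with SDS. Cleaved substrate was measured by Aβ40-specific ELISA. Values are means of three experiments.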

[2] = Oxidative metabolic stability in mouse liver microsomes at 1 uM after 30 mins in presence of 1 mM NADPH; type: ADME, Microsome; settings: for remaining at 0.5 h, 1 µM: liver microsomes, read-out: Stability; for Stability: microsomes, 0.5 h, 1 µM; outline: as §2
Liver microsomes = test: as §1; type: ADME, Microsome; settings: microsomes, 0.5 h, 1 µM; outline: as §2
[3] = Solubility in HBSS buffer at 20 mM at pH 7.4 after 1 hr; type: physicochemical
Outline: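 20 mM DMSO stocks serially diluted in DMSO, then diluted 1:200 into HBSS pH 7.4. After 1 h incubation, plates read on a solubility scanner.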

Mus musculus = test: Reduction of cortical abeta40 level in FVB mouse at 3 mg/kg, po after 3 hrs; type: functional; parameters: scale not given: the % may be the effect or the level left
[4] = Apparent permeability from apical to basolateral side in MDCK2 cells at 5 uM after 120 mins; type: ADME, cell-based, Canis lupus familiaris, MDCK-II; settings: dog, MDCK
Outline: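 Compound at 5 µM in mHBSS pH 7.4 applied to MDCK II cell monolayers for 120 min at 37 °C. Apical and basolateral chambers sampled and analysed by LC/MS/MS.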

[5] = Metabolic stability in human liver microsomes at 2 uM after 30 mins in presence of 1 mM UDPGA; type: ADME, Microsome; settings: read-out: Stability
Outline: (§3)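 Glucuronidation stability: 2 µM compound incubated 30 min at 37 °C in phosphate buffer with liver microsomes (0.5 mg protein), 1 mM UDPGA, 100 mM MgCl2 and 25 µg/mL alamethicin. Read-out is percent parent compound remaining. Human or mouse microsomes per line.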

[6] = Metabolic stability in mouse liver microsomes at 2 uM after 30 mins in presence of 1 mM UDPGA; type: ADME, Microsome; settings: read-out: Stability; outline: as §3

remaining at 0.5 h, 1 µM [1] [%] | IC50 (Gamma-secretase) [nM] | remaining at 0.5 h, 1 µM [2] [%] | Compound | also measured
13 | 0.21 | 10 | O=S(=O)(c1ccc(Cl)cc1)N1c2ccccc2-c2n[nH]cc2C1C(F)(F)F (racemic) | –
3 | 4.5 | 18 | CC1c2c[nH]nc2-c2cc(Cl)sc2N1S(=O)(=O)c1ccc(C(F)(F)F)cc1 (racemic) | –
62 | 1.3 | 49 | O=S(=O)(c1ccc(Cl)cn1)N1c2ccc(F)cc2-c2n[nH]cc2C1C1CC1 (racemic) | –
87 | 0.44 | 85 | O=S(=O)(c1ccc(C(F)(F)F)cc1)N1c2cc(Cl)ccc2-c2n[nH]cc2C1C1CC1 (racemic) | –
– | 140 | 3 | CC1c2cn[nH]c2-c2ccccc2N1S(=O)(=O)c1cccnc1 (racemic) | –
6 | 2.6 | 3 | CC1c2c[nH]nc2-c2ccncc2N1S(=O)(=O)c1ccc(Cl)cc1 (racemic) | –
80 | 0.26 | 78 | O=S(=O)(c1ccc(C(F)(F)F)cc1)N1c2cc(I)ccc2-c2n[nH]cc2C1C1CC1 (single isomer, unassigned; enantiomer 3) | –
– | 4.2 | – | O=S(=O)(c1ccccc1)N1c2ccccc2-c2n[nH]cc2C1C1CC1 (single isomer, unassigned; enantiomer 1) | Stability (Liver microsomes): Not Active; Stability [2]: Not Active
60 | 0.41 | 32 | O=S(=O)(c1ccc(C(F)(F)F)cc1)N1c2cc(-c3cscn3)ccc2-c2n[nH]cc2C1C1CC1 (racemic) | –
6 | 2.1 | 23 | CC1c2c[nH]nc2-c2ccc(F)cc2N1S(=O)(=O)c1ccc(Cl)cc1 (racemic) | –
45 | 0.31 | 49 | O=S(=O)(c1ccc(C(F)(F)F)cc1)N1c2ccccc2-c2n[nH]cc2C1C1CC1 (racemic) | –
4 | 0.17 | 15 | O=S(=O)(c1ccc(Cl)cc1)N1c2ccccc2-c2n[nH]cc2C1C1CC1 (racemic) | –
0 | 27 | 2 | O=S(=O)(c1ccc(Cl)cc1)N1Cc2c[nH]nc2-c2ccccc21 | –
76 | 5500 | 65 | CC1c2c[nH]nc2-c2cc(F)ccc2N1S(=O)(=O)c1cn(C)cn1 (racemic) | –
0 | 1.5 | 1 | CC1c2c[nH]nc2-c2ccc(OCc3ccccc3)cc2N1S(=O)(=O)c1ccc(Cl)cc1 (racemic) | –
27 | 0.2 | 3 | O=S(=O)(c1ccc(C(F)(F)F)cc1)N1c2cc(-c3cncnc3)ccc2-c2n[nH]cc2C1C1CC1 (racemic) | –
13 | 1.6 | 23 | CC1c2c[nH]nc2-c2cc(F)ccc2N1S(=O)(=O)c1ccc(Cl)cc1 (racemic) | –
29 | 0.58 | 17 | O=S(=O)(c1ccc(C(F)(F)F)cc1)N1c2cc(N3CCOCC3)ccc2-c2n[nH]cc2C1C1CC1 (racemic) | –
1 | 0.28 | 2 | CC(C)C1c2c[nH]nc2-c2ccccc2N1S(=O)(=O)c1ccc(Cl)cc1 (racemic) | –
60 | 0.37 | 55 | O=S(=O)(c1ccc(OC(F)(F)F)cc1)N1c2ccc(F)cc2-c2n[nH]cc2C1C1CC1 (racemic) | –
– | 40 | – | O=[N+]([O-])c1ccc(S(=O)(=O)N2c3cc(F)c(F)cc3-c3n[nH]cc3C2C2CC2)cc1 (racemic) | Stability (Liver microsomes): Not Active; Stability [2]: Not Active
23 | 0.46 | 4 | O=S(=O)(c1ncc(Cl)s1)N1c2cc(F)c(F)cc2-c2n[nH]cc2C1C1CC1 (single isomer, unassigned; enantiomer 2) | –
53 | 85 | 35 | Nc1ccc(S(=O)(=O)N2c3cc(F)c(F)cc3-c3n[nH]cc3C2C2CC2)cc1 (racemic) | –

remaining at 0.5 h, 1 µM [1] [%] | IC50 (Gamma-secretase) [nM] | remaining at 0.5 h, 1 µM [2] [%] | Compound | also measured
1 | 2 | 1 | COc1ccc2c(c1)N(S(=O)(=O)c1ccc(Cl)cc1)C(C)c1c[nH]nc1-2 (racemic) | –
3 | 3.2 | 2 | COc1ccc(S(=O)(=O)N2c3ccccc3-c3n[nH]cc3C2C2CC2)cc1 (racemic) | –
4 | 0.52 | 9 | O=S(=O)(c1ccc(Cl)s1)N1c2cc(F)c(F)cc2-c2n[nH]cc2C1C1CC1 (racemic) | –
31 | 24 | 8 | Cc1nc2c(s1)N(S(=O)(=O)c1ccc(C(F)(F)F)cc1)C(C1CC1)c1c[nH]nc1-2 (racemic) | –
80 | 0.17 | 77 | N#Cc1ccc2c(c1)N(S(=O)(=O)c1ccc(C(F)(F)F)cc1)C(C1CC1)c1c[nH]nc1-2 (racemic) | –
3 | 1.2 | 16 | CC1c2c[nH]nc2-c2ccccc2N1S(=O)(=O)c1ccc(Cl)cc1 (racemic) | –
87 | 2.4 | 88 | O=S(=O)(c1ccc(C(F)(F)F)cc1)N1c2c[n+]([O-])ccc2-c2n[nH]cc2C1C1CC1 (racemic) | –
59 | 0.24 | 55 | O=S(=O)(c1ccc(C(F)(F)F)cc1)N1c2cc(-n3ccnc3)ccc2-c2n[nH]cc2C1C1CC1 (racemic) | –
68 | 0.76 | 56 | O=S(=O)(c1ccc(OC(F)F)cc1)N1c2ccc(F)cc2-c2n[nH]cc2C1C1CC1 (racemic) | –
74 | 27 | 56 | CC1c2c[nH]nc2-n2ccnc2N1S(=O)(=O)c1ccc(Cl)cc1 (racemic) | –
95 | 0.67 | 83 | O=S(=O)(c1ccc(C(F)(F)F)cn1)N1c2ccc(F)cc2-c2n[nH]cc2[C@H]1C1CC1 | solubility at 1 h [3]: 95 µM (≈ 41.6 µg/mL); Activity (Mus musculus): 43%; Papp A→B at 2 h, 5 µM [4]: 24.9 ×10⁻⁶ cm/s; remaining at 0.5 h, 2 µM [5]: 97%; remaining at 0.5 h, 2 µM [6]: 89%
2 | 0.36 | 7 | CCC1c2cn[nH]c2-c2ccccc2N1S(=O)(=O)c1ccc(Cl)cc1 (racemic) | –
50 | 0.65 | 27 | CC1c2cn[nH]c2-c2ccc(O)cc2N1S(=O)(=O)c1ccc(Cl)cc1 (racemic) | –
32 | 0.26 | 13 | O=C1OCCN1c1ccc2c(c1)N(S(=O)(=O)c1ccc(C(F)(F)F)cc1)C(C1CC1)c1c[nH]nc1-2 (racemic) | –
1 | 2.9 | 5 | O=S(=O)(c1cccs1)N1c2cc(F)c(F)cc2-c2n[nH]cc2C1C1CC1 (racemic) | –
59 | 1.1 | 53 | O=S(=O)(c1ccc(C(F)(F)F)cc1)N1c2ncccc2-c2n[nH]cc2C1C1CC1 (racemic) | –
73 | 290 | 46 | CC1c2c[nH]nc2-c2ccccc2N1S(=O)(=O)c1ccccn1 (racemic) | –
3 | 1.4 | 11 | CC1c2c[nH]nc2-c2c(F)cccc2N1S(=O)(=O)c1ccc(Cl)cc1 (racemic) | –
– | 0.26 | – | COC(=O)c1ccc2c(c1)N(S(=O)(=O)c1ccc(C(F)(F)F)cc1)C(C1CC1)c1c[nH]nc1-2 (racemic) | Stability (Liver microsomes): Not Active; Stability [2]: Not Active
9 | 0.74 | 11 | N#Cc1ccc(S(=O)(=O)N2c3ccccc3-c3n[nH]cc3C2C2CC2)cc1 (racemic) | –
44 | 2.1 | 25 | O=S(=O)(c1ccc(C(F)(F)F)cc1)N1c2cccnc2-c2n[nH]cc2C1C1CC1 (racemic) | –
8 | 0.42 | 11 | O=S(=O)(c1ccc(F)cc1)N1c2ccccc2-c2n[nH]cc2C1C1CC1 (racemic) | –

Compound | remaining at 0.5 h, 1 µM [1] [%] | IC50 (Gamma-secretase) [nM] | remaining at 0.5 h, 1 µM [2] [%] | also measured
CC1c2c[nH]nc2-c2ccc(OC(=O)N(C)C)cc2N1S(=O)(=O)c1ccc(Cl)cc1 (racemic) | 0 | 0.93 | 0 | –
